{"source": "ChEMBL document CHEMBL4196173", "about": "“Stabilized β-Hairpin Peptide Inhibits Insulin Degrading Enzyme” (J Med Chem, 2018)", "key": {"[1]": {"assay": "Absolute bioavailability in lean C57BL/6J mouse at 100 mg/kg, ip by LC-MS analysis", "assay_type": "ADME, organism-based", "conditions": "in vivo", "outline": "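Mice received the peptide by orbital i.v. injection (taken as 100%) or by i.p. injection. Plasma was sampled from 20 min to 43 h, TCA-precipitated and analysed by LC–MS. Fabc% = (AUCip × Div)/(AUCiv × Dip) × 100%. Two independent experiments.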"}, "Mus musculus [2]": {"test_system": "Mus musculus", "assay": "Effect on amyloid beta (1-40) levels in lean C57BL/6J mouse brain at 80 mg/kg, ip administered per another day measured after 4 hrs to 11 days post injection by ELISA", "assay_type": "ADME, organism-based", "conditions": "in vivo", "outline": "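Male lean C57BL/6J mice received 80 mg kg−1 i.p. every other day (n = 5) or PBS vehicle. Brains (~350 mg) were Dounce-homogenized in PBS with 1 mM PMSF and spun at 13,000 rpm for 30 min at 277 K. Supernatant Aβ(1–40) was measured by ELISA at 4 h, 24 h, 7 days and 11 days. Mean ± SEM, two-tailed t test.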"}, "[3]": {"assay": "Drug uptake in human HeLa cells at 5 uM using FITC-labeled compound after 2 hrs at 310 K by trypan blue-fluorescence based FACS analysis", "assay_type": "ADME, cell-based", "outline": "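HeLa cells were grown overnight in DMEM with 10% FBS, then given 5 μM FITC-labelled peptide in FBS-free medium for 2 h at 310 K. Cells were washed with PBS and 0.4% trypan blue, trypsinized and washed. Mean fluorescence was measured by flow cytometry with gated cell counts. Three independent experiments.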"}, "Mus musculus [4]": {"test_system": "Mus musculus", "assay": "Anti-diabetic activity in DIO C57BL/6J mouse model assessed as reduction in glucose levels at 80 mg/kg, ip administered 30 min prior to glucose stimulation […] by GTT", "assay_type": "functional, organism-based"}, "[5]": {"biological_target": "Insulin-degrading enzyme (Homo sapiens) (UniProt P14735)", "sequence (P14735 whole entry)": "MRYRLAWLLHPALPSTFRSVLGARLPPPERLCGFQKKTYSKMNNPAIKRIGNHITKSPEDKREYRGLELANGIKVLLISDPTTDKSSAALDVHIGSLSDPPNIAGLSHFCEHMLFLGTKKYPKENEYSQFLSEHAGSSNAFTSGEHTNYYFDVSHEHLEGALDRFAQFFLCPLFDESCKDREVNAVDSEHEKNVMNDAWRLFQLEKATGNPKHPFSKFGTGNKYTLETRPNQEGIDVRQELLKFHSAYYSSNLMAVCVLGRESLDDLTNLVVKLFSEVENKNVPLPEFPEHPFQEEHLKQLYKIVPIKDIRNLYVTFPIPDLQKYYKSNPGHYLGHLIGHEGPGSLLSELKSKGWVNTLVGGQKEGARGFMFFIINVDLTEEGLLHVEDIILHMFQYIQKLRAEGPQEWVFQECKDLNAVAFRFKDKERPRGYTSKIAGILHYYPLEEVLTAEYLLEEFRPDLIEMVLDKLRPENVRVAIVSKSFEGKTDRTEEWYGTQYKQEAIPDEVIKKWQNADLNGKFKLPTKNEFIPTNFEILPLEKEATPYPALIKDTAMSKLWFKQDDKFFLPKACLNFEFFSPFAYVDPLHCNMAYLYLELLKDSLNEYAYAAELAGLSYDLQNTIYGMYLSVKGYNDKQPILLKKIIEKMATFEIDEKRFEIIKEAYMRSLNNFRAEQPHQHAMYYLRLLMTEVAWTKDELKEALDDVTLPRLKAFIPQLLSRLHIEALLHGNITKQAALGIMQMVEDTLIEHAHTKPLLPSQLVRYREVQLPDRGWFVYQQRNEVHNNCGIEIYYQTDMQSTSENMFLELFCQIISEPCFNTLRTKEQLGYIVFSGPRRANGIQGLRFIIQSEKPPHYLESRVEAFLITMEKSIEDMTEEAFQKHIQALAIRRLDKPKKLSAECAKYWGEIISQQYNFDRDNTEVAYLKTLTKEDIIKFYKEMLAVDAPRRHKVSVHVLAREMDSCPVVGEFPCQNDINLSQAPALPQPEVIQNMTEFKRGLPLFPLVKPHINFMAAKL", "assay": "Inhibition of IDE (unknown origin)-mediated FITC-insulin degradation in rat skeletal muscle cells at 100 uM after 10 mins at 310 K by DAPI-staining based fluorescent inverted microscopic imaging analysis", "assay_type": "cell-based", "outline": "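Rat skeletal muscle cells on coverslips were given 100 nM wild-type IDE and 100 μM peptide for 10 min at 310 K, then FITC-insulin for a further 10 min. Cells were washed, fixed in 4% paraformaldehyde, stained with DAPI and imaged by fluorescent inverted microscopy. Repeated three times.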"}, "[6]": {"assay": "Tmax in lean C57BL/6J mouse at 100 mg/kg, ip by LC-MS analysis", "assay_type": "ADME, organism-based", "conditions": "in vivo", "outline": "(§1)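 Male lean C57BL/6J mice, 13–15 weeks old, given one i.p. dose of 100 mg kg−1 (n = 5). Tail or eye-socket blood was taken from 20 min to 43 h and spun to plasma. 30 μL plasma was mixed with 100 μL 10% TCA in H2O/CH3CN (1:1) and chilled at 277 K for 15 min. After centrifugation the peptide left in the supernatant was quantified by LC–MS. Two independent experiments.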"}, "Mus musculus [7]": {"test_system": "Mus musculus", "assay": "Toxicity in lean C57BL/6J mouse assessed as body weight change at 80 mg/kg, ip after 3 days", "assay_type": "organism-based", "conditions": "in vivo, 72 h", "outline": "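Male lean C57BL/6J mice (13–15 weeks) received 80 mg kg−1 i.p. or PBS vehicle (n = 6 each). Behaviour and body weight were monitored.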"}, "Insulin-degrading enzyme": {"biological_target": "T1, Insulin-degrading enzyme (Mus musculus, UniProt Q9JHR7)", "T1 sequence (Q9JHR7 whole entry)": "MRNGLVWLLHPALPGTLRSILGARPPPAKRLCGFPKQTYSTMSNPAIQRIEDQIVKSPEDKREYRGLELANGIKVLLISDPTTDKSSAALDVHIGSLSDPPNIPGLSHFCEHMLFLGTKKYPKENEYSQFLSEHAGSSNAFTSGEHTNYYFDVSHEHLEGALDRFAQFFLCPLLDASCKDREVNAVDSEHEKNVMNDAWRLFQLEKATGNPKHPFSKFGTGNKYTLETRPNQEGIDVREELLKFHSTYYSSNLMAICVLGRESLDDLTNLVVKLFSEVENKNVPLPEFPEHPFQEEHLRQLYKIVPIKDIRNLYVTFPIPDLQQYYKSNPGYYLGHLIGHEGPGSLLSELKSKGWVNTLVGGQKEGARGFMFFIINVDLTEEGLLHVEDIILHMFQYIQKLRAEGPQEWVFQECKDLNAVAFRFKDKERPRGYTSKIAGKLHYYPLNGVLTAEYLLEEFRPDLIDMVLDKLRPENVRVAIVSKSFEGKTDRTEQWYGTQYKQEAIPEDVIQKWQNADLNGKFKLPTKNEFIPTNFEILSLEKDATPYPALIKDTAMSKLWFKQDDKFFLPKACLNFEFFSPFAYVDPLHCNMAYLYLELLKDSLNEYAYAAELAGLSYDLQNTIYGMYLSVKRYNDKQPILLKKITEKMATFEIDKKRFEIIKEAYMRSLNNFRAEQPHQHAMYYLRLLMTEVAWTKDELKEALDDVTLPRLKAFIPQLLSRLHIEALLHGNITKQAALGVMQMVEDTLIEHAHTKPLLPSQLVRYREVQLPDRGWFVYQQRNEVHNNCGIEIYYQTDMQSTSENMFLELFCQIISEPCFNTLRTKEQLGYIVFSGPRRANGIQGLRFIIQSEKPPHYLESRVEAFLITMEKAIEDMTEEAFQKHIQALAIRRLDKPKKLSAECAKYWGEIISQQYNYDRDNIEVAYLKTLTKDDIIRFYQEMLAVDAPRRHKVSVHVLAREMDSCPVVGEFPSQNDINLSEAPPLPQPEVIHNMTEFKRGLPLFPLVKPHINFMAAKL", "assay": "Inhibition of mouse His-tagged IDE (42 to 1019 residues) using fluorophore/quencher-tagged RPPGFSAFK(Dnp)-OH peptide as substrate preincubated for 10 mins followed by substrate addition measured over 5 mins by TR-FRET assay"}, "Mus musculus [8]": {"test_system": "Mus musculus", "assay": "Induction of glucagon levels in lean C57BL/6J mouse at 80 mg/kg, ip after 30 to 120 mins post injection by ELISA", "assay_type": "functional, organism-based", "outline": "(§2)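 Male lean C57BL/6J mice received 80 mg kg−1 i.p. (n = 5) or PBS. At 30 or 120 min, heparinized blood was taken from tail or eye socket and spun to plasma. Insulin (5 μL plasma), C-peptide, glucagon, beta-endorphin and TNF alpha (10 μL each) were measured by ultrasensitive ELISA. Mean ± SEM, two-tailed t test.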"}, "[9]": {"assay": "Drug uptake in human HeLa cells at 5 uM using FITC-labeled compound after 2 hrs at 310 K by DAPI-staining based confocal microscopy", "assay_type": "ADME, cell-based"}, "[10]": {"assay": "Drug uptake in brain parenchyma of lean C57BL/6J mouse at 80 mg/kg, iv using FITC-labeled compound by two-photon microscopic analysis", "conditions": "in vivo"}, "[11]": {"assay": "Drug uptake in human HeLa cells at 5 uM using FITC-labeled compound after 2 hrs at 310 K by LC-MS analysis", "assay_type": "ADME, cell-based", "outline": "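HeLa cells were exposed to FITC-labelled peptide for 2 h, washed with PBS and 0.4% trypan blue, then trypsinized, washed and lysed. The lysates were examined by LC–MS.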"}, "Mus musculus [12]": {"test_system": "Mus musculus", "assay": "Effect on basal c-peptide levels in lean C57BL/6J mouse at 80 mg/kg, ip after 30 to 120 mins post injection by ELISA", "assay_type": "ADME, organism-based", "conditions": "in vivo", "outline": "as §2"}, "[13]": {"assay": "Cmax in lean C57BL/6J mouse at 100 mg/kg, ip by LC-MS analysis", "assay_type": "ADME, organism-based", "parameters": "dose 100 mg/kg, route intraperitoneal", "conditions": "in vivo", "outline": "as §1"}}, "note": "Active and inactive are the calls of the source. The calls are words filed in the database; no cut-off is given here."}
{"compound": "CC(=O)N[C@@H](CCC(=O)O)C(=O)N[C@@H](Cc1c[nH]c2ccccc12)C(=O)N[C@@H](CCCNC(=N)N)C(=O)N[C@@H](Cc1ccccc1)C(=O)N[C@H]1CC(=O)NC[C@@H](C(=O)N[C@@H](CC(C)C)C(=O)N[C@@H](Cc2ccc(O)cc2)C(=O)N[C@@H](CC(C)C)C(=O)N[C@H](C(=O)N[C@@H](CS)C(=O)NCC(N)=O)C(C)C)NC(=O)[C@H](CCC(=O)O)NC(=O)[C@@H]2CCCN2C(=O)[C@H]2CCCN2C(=O)CNC1=O", "values": [{"measurement": "bioavailability", "setting": "[1]", "result": 83.5, "unit": "%"}, {"measurement": "Activity", "setting": "Mus musculus [2]", "result": "Non-Toxic"}, {"measurement": "Drug uptake", "setting": "[3]", "result": "Active"}, {"measurement": "Activity", "setting": "Mus musculus [4]", "result": "Active"}, {"measurement": "inhibition", "setting": "[5]", "result": "Active"}, {"measurement": "Tmax", "setting": "[6]", "result": 1.4, "unit": "h"}, {"measurement": "Activity", "setting": "Mus musculus [7]", "result": "Non-Toxic"}, {"measurement": "IC50", "setting": "Insulin-degrading enzyme", "result": 22, "unit": "nM"}, {"measurement": "Activity", "setting": "Mus musculus [8]", "result": "Active"}, {"measurement": "Drug uptake", "setting": "[9]", "result": "Active"}, {"measurement": "Drug uptake", "setting": "[10]", "result": "Not Active"}, {"measurement": "Drug uptake", "setting": "[11]", "result": "Active"}, {"measurement": "Activity", "setting": "Mus musculus [12]", "result": "Non-Toxic"}, {"measurement": "Cmax", "setting": "[13]", "result": 619, "unit": "µg/mL"}]}
